Screening results: PubChem BioAssay, several laboratories
RBBP9 inh = inhibitors of human serine hydrolase RBBP9. recombinant RBBP9, FP-Rh probe fluorescence polarization. hit rate 0.2% among 220,000. O75884. inhibition, % at 7.94 µM;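 active means inhibition above the campaign mean of all tested compounds plus 3 SD, cut at about 14% in these data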;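 further: plate controls were DMSO wells with RBBP9 for no effect and wells lacking RBBP9 protein for full effect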
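Measured by: FP readout at 525/598 nm; material: recombinant human RBBP9; also added: Serine-hydrolase probe FP-Rh, 375 nM pre-mixing; medium: Tris buffer pH 8.0, NaCl, Pluronic; replication: one well per compound; doses: one concentration, 7.94 µM nominal, 0.794% DMSO; timing: preincubation 30 min plus labeling 45 min at 25 °C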
eIF4H FP inh = inhibitors of RNA binding by human eIF4H; hit rate 0.94% among 290,000; AID 2012; eIF4H fluorescence polarization binding assay; inhibition, % at 35 µM;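 further: calls also rest on retests at 20 µM and on dose response follow-up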
PABP1 MLLE inh = inhibitors of microRNA-mediated deadenylation, human PABP1 MLLE binding. P11940. GST-MLLE / FITC-PAM2 fluorescence polarization. inhibition, % at 20 µM. hit rate 0.36% among 360,000; in the data active means inhibition above about 35%, passing the limit was not always enough;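 further: plate controls were DMSO wells with GST-MLLE for no effect and wells lacking GST-MLLE protein for full effect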
Target sequence (P11940 whole entry, looked up): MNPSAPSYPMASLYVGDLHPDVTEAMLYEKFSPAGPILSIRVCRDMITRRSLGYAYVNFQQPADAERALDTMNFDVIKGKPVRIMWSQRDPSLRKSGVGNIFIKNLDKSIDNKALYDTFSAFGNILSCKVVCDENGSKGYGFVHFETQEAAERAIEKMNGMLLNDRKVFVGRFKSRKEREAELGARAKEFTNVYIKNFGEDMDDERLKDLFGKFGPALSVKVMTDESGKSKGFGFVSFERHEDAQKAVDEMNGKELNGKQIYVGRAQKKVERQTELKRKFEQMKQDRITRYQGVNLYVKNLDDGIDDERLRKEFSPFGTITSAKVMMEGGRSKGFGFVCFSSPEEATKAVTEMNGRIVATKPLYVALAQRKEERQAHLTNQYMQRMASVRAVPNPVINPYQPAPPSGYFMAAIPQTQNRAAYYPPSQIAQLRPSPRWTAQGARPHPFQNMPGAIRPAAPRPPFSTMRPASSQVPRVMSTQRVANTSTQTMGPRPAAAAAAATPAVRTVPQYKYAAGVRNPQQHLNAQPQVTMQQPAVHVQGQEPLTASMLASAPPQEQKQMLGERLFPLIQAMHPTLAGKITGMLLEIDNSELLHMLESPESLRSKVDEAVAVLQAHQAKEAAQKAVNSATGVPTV
PABP FP inh = blocks human PABP binding to poly(A) RNA | hit rate 1% among 290,000 | calls only at 35 µM | fluorescence polarization | P11940 | AID 2014;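 further: calls also rest on retests at 20 µM and on dose response follow-up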
TCR-CD3 inh = inhibitors of human TCR-CD3 interaction; TAMRA-labeled TCR probe fluorescence, biochemical; inhibition, % at 9.4 µM; hit rate 0.37% among 360,000; AID 651800; in the data active means inhibition above about 19%;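 further: recombinant mutant TCR 2C K166C tagged with TAMRA read by polarization; 0% = receptor in buffer alone and 100% = receptor with positive control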
* = called active by the depositor; i = inactive; ? = inconclusive; · = no result given; + = active, no number. Only some compounds are listed: those with a hit (about 1.6% of all), similar ones and a draw of the others. Unless noted, how the calls were made is not given here.

SMILES	RBBP9 inh	eIF4H FP inh	PABP1 MLLE inh	PABP FP inh	TCR-CD3 inh
Cc1ccc(NC(=O)C2C(c3ccccc3)C2(Cl)Cl)c(C)c1 (stereo not given)	4	?	4	+	2
Cc1cccc(CN2CCSCCS2(=O)=O)c1	·	·	·	·	-8
COC(=O)C1=C(C)N(C)C(=NCc2ccc(OC)cc2)NC1c1ccccc1 (stereo not given)	·	·	·	·	-9
Cc1ccnc(SCc2cc(=O)c(OC(=O)c3ccco3)co2)n1	-1	7.6*	-2	+	-3
CCO/C=C/C(O)(CNC(=O)c1ccc(C(C)(C)C)cc1)C(F)(F)F (stereo not given)	1	99	-11	+	-5
COc1ccc(NC(=O)CCSc2ccc(C)cc2)cc1S(=O)(=O)Nc1ccccc1Cl	-5	4	18	i	-4
CCOC(=O)C1=CCN(S(=O)(=O)c2ccc(F)cc2)C1c1ccc(Cl)cc1 (stereo not given)	·	·	·	·	6
O=C1N(C2CCCC2)C[C@@H]2C[C@@H](c3cn[nH]c3-c3ccc(Cl)cc3)N3CCC[C@@]123	-5	4	-6	+	8
Cc1ccc(C)c(NC(=O)CSc2ccc(-c3cccs3)nn2)c1	1	22*	9	+	3
O=S(=O)(c1ccc2nc(-c3ccco3)c(-c3ccco3)nc2c1)N1CCOCC1	4	95*	23	+	16
COc1ccc(NC(=O)CN2C(=O)S/C(=C/c3cccn3-c3ccc(C(=O)O)cc3)C2=O)cc1	·	87*	5	+	7
CN1CCc2c(sc(/N=C/c3ccco3)c2C(N)=O)C1	-8	68*	3	+	0
Cc1ccc2c(c1)c1n[nH]c(=S)nc1n2CCc1ccccc1	·	-4	41*	i	4
C=C(C)C(=O)Nc1cccc(C2=NOC3(C2)C[C@@H](C(N)=O)N(C(=O)c2ccc(OC)cc2)C3)c1 (stereo not given in full)	·	106*	-3	+	·
O=C(Nc1ncc2c(n1)-c1ccccc1CC2)C1CC1	-19	2	0	i	4
COc1ccc(C(=O)NC(=S)NC2CCSC2=O)cc1 (stereo not given)	-1	-3	38*	i	7
COCC(=O)N(C)[C@H]1C[C@H]2c3[nH]c4c(-c5ccccc5)cccc4c3CCN2C(=O)[C@H]1[C@H](C)O	·	·	·	·	8
O=C(/C=C/c1ccc([N+](=O)[O-])cc1)/C=C/c1ccco1	·	61*	-21	+	1
N#Cc1c(N)[nH]c(C(=O)c2ccccc2)c1-c1ccc(Br)cc1	·	·	·	·	2
CCCc1cc(=O)n(-c2nc3ccccc3s2)[nH]1	4	20	8	i	1
COc1ccc(/C=C/C(=O)NC(=S)Nc2ccc(S(=O)(=O)Nc3cc(OC)ncn3)cc2)cc1	2	-6	23	i	9
COc1cc(/C=C2\SC(N)=NC2=O)cc(Cl)c1O	·	54	-111	+	-5
CCN(CC)c1ccc(NC2=C(Cl)C(=O)c3ccccc3C2=O)cc1	-4	-4	45*	i	·
C=CCn1c(O)c(N=NC(=S)Nc2ccccc2F)c2ccccc21	-2	5	39*	i	-1
S=c1[nH]nc(-c2ccccc2)n1/N=C/C=C/c1ccco1	-1	91	-11	i	5
SMILES	RBBP9 inh	eIF4H FP inh	PABP1 MLLE inh	PABP FP inh	TCR-CD3 inh
CSC(=Cc1ccc(C(=O)c2ccc(C)cc2)n1C)S(C)=O (stereo not given)	·	·	·	·	-1
Cc1ccc(-c2cc(C(=O)Nc3ccncc3)c3ccccc3n2)cc1	·	·	5	·	6
Cc1cc(C)cc(C(=O)N/N=C/c2ccoc2)c1	·	28	-16	i	-5
CC1(C)Nc2cccc3cccc(c23)N1	·	·	19	·	-3
N=C1/C(=C/c2ccco2)C(=O)N=C2SC(CC(=O)N3CCCC3)=NN12	·	79*	-4	+	2
C[C@@H]1ON(C)[C@H]2C[C@H]3c4[nH]c5c(-c6ccc(Cl)cc6)cccc5c4CCN3C(=O)[C@@H]12	·	·	·	·	1
CCCCC1OC(CCc2ccccc2)CC2=C1C(=O)OC(C)(C)O2 (stereo not given)	·	·	·	·	5
Cc1ccc(-c2csc3ncnc(SCc4ccc(C(=O)O)cc4)c23)cc1	-6	95*	-11	i	-1
Cc1ccc(/C=c2/sc3n(c2=O)CCCN=3)o1	-7	79	3	i	-5
Oc1ccc(/C=N/Nc2cc(N3CCOCC3)nc(N3CCOCC3)n2)cc1	-10	·	12	·	1
Nc1c(C(=O)O)sc2nc(-c3ccc(F)cc3)cc(-c3ccccc3)c12	3	81	-42	+	-4
COC(=O)C1=C(C)N(Cc2cccc(C(F)(F)F)c2)C(=NCc2cc(OC)c(OC)c(OC)c2)NC1c1ccc(F)cc1 (stereo not given)	·	·	·	·	6
CCOC(=O)Cc1csc(NC(=O)c2sc3nc4cc(C)ccc4cc3c2N)n1	-2	?	23	+	-7
O=C(Nc1cccc(C(F)(F)F)c1)c1ccc2nc(-c3ccco3)c(-c3ccco3)nc2c1	-17	75*	-14	+	-7
c1ccc(-c2ccc3c(n2)CCCN3Cc2ccccn2)cc1	·	·	·	·	2
CCC1c2ccc(C)n2CCN1C(=O)Nc1ccccc1C(=O)OC (stereo not given)	0	132	24	+	4
CC1CCc2c(sc(NC(=O)c3ccc(Cn4cc([N+](=O)[O-])cn4)o3)c2C#N)C1 (stereo not given)	-5	76*	2	+	7
C[C@@H]1ON(C)[C@H]2C[C@H]3c4[nH]c5cccc(-c6ccccc6)c5c4CCN3C[C@@H]12	·	·	·	·	-5
COC(=O)C1=C(C)N(Cc2ccc(Br)cc2)C(=S)NC1c1ccccc1 (stereo not given)	·	·	·	·	0
C[C@H](O)[C@@H]1C(=O)N2CCc3c([nH]c4cccc(-c5ccccc5)c34)[C@@H]2C[C@@H]1N(C)C(=O)C1CCCCC1	·	·	·	·	8
Cc1ccc(S(=O)(=O)N2CCC(=O)N([C@H](CO)Cc3ccccc3)CC2)cc1	·	·	·	·	1
Nc1nnc(-c2ccccc2)s1	-2	-5	5	i	9
CC1CC(C)(C)NC(=S)S1 (stereo not given)	-3	-4	41*	i	-4
C=CCn1c(O)c(N=NC(=S)Nc2cccc(C)c2)c2ccccc21	-5	5	42*	i	-5
O=C(NC1=NCCS1)c1cccs1	-15	2	44*	i	2
COC(=O)C1=C(C)N(C)C(=NCc2ccc(C(F)(F)F)cc2)NC1c1ccc(F)cc1 (stereo not given)	·	·	·	·	-12
CCOC(=O)CC1=C(C(=O)OCC)C(c2ccc(C)o2)C(C#N)=C(N)O1 (stereo not given)	-1	92*	50*	+	-4
